Results published in ChEMBL document CHEMBL2151030, “Improving the solubility of a new class of antiinflammatory pharmacodynamic hybrids, that release nitric oxide and inhibit cycloxygenase-2 isoenzyme” (Eur J Med Chem, 2012).
Values after ≈ are worked out from the molar mass of the structure shown.

Columns and labels:
[1] = tested on: Rattus norvegicus; assay: Antiinflammatory activity in rat assessed as reduction of carrageenan-induced paw pressure at 20 mg/kg, po after 60 mins post carrageenan-challenge; format: functional; set-up: scale not given: the % may be the effect or the level left
Summary of the method: (§1)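 Rats (Sprague-Dawley or Wistar, 150-200 g) received intraplantar carrageenan 4 h before testing, then oral compound or CMC vehicle. Paw-pressure threshold read before treatment and at 15, 30, 45 and 60 min after treatment, compared with saline and carrageenan controls.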

[2] = tested on: Rattus norvegicus; assay: Antiinflammatory activity in rat assessed as reduction of carrageenan-induced paw pressure at 40 mg/kg, po after 30 mins post carrageenan-challenge; format: functional; set-up: scale not given: the % may be the effect or the level left; summary of the method: as §1
[3] = tested on: Rattus norvegicus; assay: Antiinflammatory activity in rat assessed as reduction of carrageenan-induced paw pressure at 20 mg/kg, po after 15 mins post carrageenan-challenge; format: functional; set-up: scale not given: the % may be the effect or the level left; summary of the method: as §1
[4] = Solubility of the compound in PBS buffer at pH 7.4 by HPLC analysis; format: physicochemical
Summary of the method: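 20 mM DMSO stocks diluted 1:100 into 0.01 M PBS pH 7.4 in duplicate wells of a solubility filter plate, shaken 90 min at 300 rpm. Seven-point calibration standards from 1 to 200 μM.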

[5] = target: T1, Prostaglandin G/H synthase 1 (Mus musculus, UniProt P22437); assay: Inhibition of COX1-mediated PGE2 production in mouse J774 cells preincubated for 15 mins measured after 30 mins by radioimmunoassay; format: cell-based
T1 sequence (P22437 whole entry): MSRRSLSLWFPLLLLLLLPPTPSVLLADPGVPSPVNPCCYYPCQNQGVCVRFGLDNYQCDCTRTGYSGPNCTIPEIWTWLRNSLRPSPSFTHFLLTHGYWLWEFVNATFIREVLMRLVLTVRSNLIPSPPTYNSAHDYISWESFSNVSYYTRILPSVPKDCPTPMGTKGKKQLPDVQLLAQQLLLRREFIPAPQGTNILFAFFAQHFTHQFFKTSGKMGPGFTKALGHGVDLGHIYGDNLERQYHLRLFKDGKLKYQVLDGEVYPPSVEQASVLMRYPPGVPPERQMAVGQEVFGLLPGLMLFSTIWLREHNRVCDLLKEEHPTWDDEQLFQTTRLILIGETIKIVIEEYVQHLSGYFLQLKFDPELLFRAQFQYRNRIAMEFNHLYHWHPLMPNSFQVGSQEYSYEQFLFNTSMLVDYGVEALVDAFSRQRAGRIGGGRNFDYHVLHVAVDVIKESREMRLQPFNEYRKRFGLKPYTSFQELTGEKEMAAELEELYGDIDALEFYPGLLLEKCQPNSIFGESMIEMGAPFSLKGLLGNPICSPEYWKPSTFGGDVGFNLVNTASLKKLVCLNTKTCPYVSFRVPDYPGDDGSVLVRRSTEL
Summary of the method: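 Murine J774 macrophages in DMEM/10% FBS, adhered 2 h at 37 °C. […] Supernatant PGE2 measured by RIA. Triplicate wells, mean of three experiments; IC50 by sigmoidal variable-slope fit.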

[6] = tested on: Rattus norvegicus; assay: Antiinflammatory activity in rat assessed as reduction of carrageenan-induced oedema in right hind paw at 40 mg/kg, po after 4 hrs post carrageenan-challenge; format: functional; set-up: scale not given: the % may be the effect or the level left
Summary of the method: (§2)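 Sprague-Dawley or Wistar rats (150-200 g). Carrageenan injected intraplantar; oral treatment with test compound or CMC vehicle. Right hind paw volume measured 4 h after carrageenan and compared with saline- and carrageenan-treated controls.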

[7] = tested on: Rattus norvegicus; assay: Antiinflammatory activity in rat assessed as reduction of carrageenan-induced oedema in right hind paw at 20 mg/kg, po after 4 hrs post carrageenan-challenge; format: functional; set-up: scale not given: the % may be the effect or the level left; summary of the method: as §2
[8] = tested on: Mus musculus; assay: Analgesic activity in Swiss albino mouse assessed as reduction of acetic acid-induced writhing at 5.5 nmol/kg, po after 5 mins; format: functional; set-up: scale not given: the % may be the effect or the level left
Summary of the method: (§3)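 Male Swiss albino mice (23-25 g), standard diet and water ad libitum, 23 ± 1 °C, 12 h light/dark cycle. Test compound given orally; 0.6% acetic acid (10 mL/kg) injected ip. Stretching movements counted for 10 min, beginning 5 min after administration.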

[9] = Solubility of the compound in simulated gastric fluid without pepsin at pH 1.5 by HPLC analysis; format: physicochemical
Summary of the method: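 Compound from 20 mM DMSO stock diluted 1:100 into 0.05 M simulated gastric fluid without pepsin (pH 1.5 with HCl), duplicate wells on a solubility filter plate, shaken 90 min at 300 rpm. Seven-point calibration standards from 1 to 200 μM.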

[10] = tested on: Rattus norvegicus; assay: Antiinflammatory activity in rat assessed as reduction of carrageenan-induced paw pressure at 40 mg/kg, po after 15 mins post carrageenan-challenge; format: functional; set-up: scale not given: the % may be the effect or the level left; summary of the method: as §1
[11] = tested on: Mus musculus; assay: Analgesic activity in Swiss albino mouse assessed as reduction of acetic acid-induced writhing at 36.8 nmol/kg, po after 5 mins; format: functional; set-up: scale not given: the % may be the effect or the level left; summary of the method: as §3
[12] = tested on: Mus musculus; assay: Analgesic activity in Swiss albino mouse assessed as reduction of acetic acid-induced writhing at 73.6 nmol/kg, po after 5 mins; format: functional; set-up: scale not given: the % may be the effect or the level left; summary of the method: as §3
[13] = target: T2, Prostaglandin G/H synthase 2 (Mus musculus) (UniProt Q05769); assay: Inhibition of COX2-mediated PGE2 production in LPS-induced mouse J774 cells by radioimmunoassay relative to control; format: cell-based; set-up: concentration or dose not given beside the values; details: concentration not given here
T2 sequence (whole entry): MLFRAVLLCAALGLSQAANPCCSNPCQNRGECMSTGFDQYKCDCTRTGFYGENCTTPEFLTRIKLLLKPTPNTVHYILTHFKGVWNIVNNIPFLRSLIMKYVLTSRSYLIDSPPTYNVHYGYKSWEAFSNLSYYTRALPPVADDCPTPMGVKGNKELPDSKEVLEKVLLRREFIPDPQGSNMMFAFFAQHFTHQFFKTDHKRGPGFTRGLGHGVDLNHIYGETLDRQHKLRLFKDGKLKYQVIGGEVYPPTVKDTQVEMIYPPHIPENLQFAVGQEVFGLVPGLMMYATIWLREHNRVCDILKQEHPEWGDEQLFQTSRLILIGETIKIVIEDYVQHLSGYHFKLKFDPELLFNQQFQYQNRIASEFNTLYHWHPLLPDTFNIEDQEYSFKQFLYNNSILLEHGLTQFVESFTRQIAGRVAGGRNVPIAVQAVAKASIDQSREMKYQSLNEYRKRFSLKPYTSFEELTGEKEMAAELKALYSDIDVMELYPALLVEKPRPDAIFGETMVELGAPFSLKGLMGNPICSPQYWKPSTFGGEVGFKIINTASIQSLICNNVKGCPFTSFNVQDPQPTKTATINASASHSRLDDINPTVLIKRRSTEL
Summary of the method: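 J774 cells, cultured as for the COX-1 assay, were stimulated 24 h with E. coli LPS (10 µg/mL) to induce COX-2, with or without compound at 0.01–10 μM. Supernatant PGE2 was measured by RIA as % inhibition versus control, triplicate wells, mean of three experiments. IC50 came from a sigmoidal variable-slope dose-response fit.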

[14] = tested on: Rattus norvegicus; assay: Antiinflammatory activity in rat assessed as reduction of carrageenan-induced paw pressure at 40 mg/kg, po after 60 mins post carrageenan-challenge; format: functional; set-up: scale not given: the % may be the effect or the level left; summary of the method: as §1
[15] = tested on: Mus musculus; assay: Analgesic activity in Swiss albino mouse assessed as reduction of acetic acid-induced writhing at 18.4 nmol/kg, po after 5 mins; format: functional; set-up: scale not given: the % may be the effect or the level left; summary of the method: as §3
[16] = target: T3, Prostaglandin G/H synthase 1 (Mus musculus) (UniProt P22437); assay: Inhibition of COX1-mediated PGE2 production in mouse J774 cells at 10 uM preincubated for 15 mins measured after 30 mins by radioimmunoassay relative to control; format: cell-based
T3 sequence (whole entry): T1 sequence (P22437 whole entry)
Summary of the method: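 Murine J774 macrophages in DMEM with 10% FBS, glutamine, HEPES, pyruvate and antibiotics, adhered 2 h at 37 °C in 5% CO2. Medium was refreshed, cells were pretreated with compound for 15 min, then given 15 μM arachidonic acid for 30 min at 37 °C. PGE2 in supernatant was measured by RIA as % inhibition versus control, triplicate wells, mean of three experiments.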

[17] = tested on: J774; assay: Selectivity index, ratio of IC50 for COX1-mediated PGE2 production to IC50 for COX2-mediated PGE2 production in mouse J774 cells; format: cell-based
Summary of the method: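 Ratio of the COX-1 IC50 to the COX-2 IC50, both from PGE2 RIA in J774 cells. For COX-1, cells were given compound for 15 min, then 15 μM arachidonic acid for 30 min; lower concentrations (0.01–1 μM) were tested when warranted. For COX-2, cells were given LPS 10 µg/mL for 24 h with compound at 0.01–10 μM. IC50 came from a sigmoidal variable-slope fit.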

[18] = tested on: Rattus norvegicus; assay: Antiinflammatory activity in rat assessed as reduction of carrageenan-induced paw pressure at 40 mg/kg, po after 45 mins post carrageenan-challenge; format: functional; set-up: scale not given: the % may be the effect or the level left; summary of the method: as §1
[19] = tested on: Rattus norvegicus; assay: Antiinflammatory activity in rat assessed as reduction of carrageenan-induced paw pressure at 20 mg/kg, po after 30 mins post carrageenan-challenge; format: functional; set-up: scale not given: the % may be the effect or the level left; summary of the method: as §1
[20] = tested on: Aorta; assay: Vasorelaxant activity in Wistar rat endothelium-denuded thoracic aortic ring assessed as inhibition of KCl-induced contractile tone in presence of guanylate cyclase inhibitor ODQ; format: functional, tissue-based
Summary of the method: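 Male normotensive Wistar rats (250–350 g); thoracic aortic rings, endothelium removed by rubbing, removal confirmed by <10% relaxation to ACh (10 µM) in KCl (30 mM)-contracted rings. ODQ 1 µM incubated after confirmation; rings contracted with KCl 30 mM, then 3-fold increasing compound concentrations (1 nM–10 µM). Isometric tension; pIC50 from half reduction of KCl tone; mean ± SE, 6–10 experiments.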

[21] = tested on: Rattus norvegicus; assay: Antiinflammatory activity in rat assessed as reduction of carrageenan-induced paw pressure at 20 mg/kg, po after 45 mins post carrageenan-challenge; format: functional; set-up: scale not given: the % may be the effect or the level left; summary of the method: as §1
[22] = target: T4, Prostaglandin G/H synthase 2 (Mus musculus, UniProt Q05769); assay: Inhibition of COX2-mediated PGE2 production in LPS-induced mouse J774 cells by radioimmunoassay; format: cell-based
T4 sequence (Q05769 whole entry): T2 sequence (whole entry)
Summary of the method: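 J774 murine macrophages stimulated 24 h with E. coli LPS (10 µg/mL) to induce COX-2, with or without compound (0.01–10 μM). Supernatant PGE2 measured by RIA; percent inhibition against controls. Triplicate wells, mean of three experiments; IC50 from sigmoidal variable-slope fit.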

[23] = tested on: Mus musculus; assay: Analgesic activity in Swiss albino mouse assessed as reduction of acetic acid-induced writhing at 35.9 nmol/kg, po after 5 mins; format: functional; set-up: scale not given: the % may be the effect or the level left; summary of the method: as §3
[24] = tested on: Mus musculus; assay: Analgesic activity in Swiss albino mouse assessed as reduction of acetic acid-induced writhing at 71.8 nmol/kg, po after 5 mins; format: functional; set-up: scale not given: the % may be the effect or the level left; summary of the method: as §3

Structure (SMILES) | solubility [4] | IC50 [5] | solubility [9] | inhibition [13] | inhibition [16] | Ratio IC50 [17] | IC50 [20] | IC50 [22] | also measured
Cc1c(C(N)C(=O)OCCCO[N+](=O)[O-])cc(-c2ccc(S(C)(=O)=O)cc2)n1-c1ccc(F)cc1 (stereo not given) | 80 µM (≈ 40.4 µg/mL) | > 10000 nM | > 200 µM | 95% | 0% | > 12.2 | 2190 nM | – | Activity [1]: 15%; Activity [2]: 70%; Activity [3]: 25%; Activity [6]: 45%; Activity [7]: 15%; Activity [8]: 19%; Activity [10]: 40%; Activity [11]: 46.1%; Activity [12]: 59.6%; Activity [14]: 16%; Activity [15]: 36.2%; Activity [18]: 53%; Activity [19]: 44%; Activity [21]: 27%
Cc1c(C(N)C(=O)OCCCO)cc(-c2ccc(S(C)(=O)=O)cc2)n1-c1ccc(F)cc1 (stereo not given) | – | > 10000 nM | – | 100% | 23% | > 13.2 | – | 760 nM | –
Cc1c(C(N)C(=O)OCCCO[N+](=O)[O-])cc(-c2ccc(S(C)(=O)=O)cc2)n1-c1cccc(F)c1 (stereo not given) | – | > 10000 nM | – | 100% | 5% | > 6.62 | – | 1510 nM | –
Cc1c(C(N)C(=O)OCCCCO[N+](=O)[O-])cc(-c2ccc(S(C)(=O)=O)cc2)n1-c1ccc(F)cc1 (stereo not given) | 70.8 µM (≈ 36.8 µg/mL) | > 10000 nM | > 200 µM | 82% | 1% | > 10 | 1550 nM | – | Activity [23]: 26.9%; Activity [24]: 40.7%
